Measurements gathered from unrelated publications.
Each line is one published result; the experiments were not run side by side.
Target: Dual specificity tyrosine-phosphorylation-regulated kinase 1A (DYRK1A, Homo sapiens, UniProt Q13627)

SMILES | observed | action | method | concentration | quantity | value
C=C(C)C1CCC(C)=C1COC(=O)c1cc([N+](=O)[O-])cc([N+](=O)[O-])c1 (stereo not shown) | enzyme activity | inhibitor | ADP detection | 10 µM | inhibition | 10.3%
CCCCC(=O)Nc1ccc(-c2ccc3ncn(CCC)c(=O)c3c2)cn1 | binding |  | competition with immobilised ligand | 0.5 µM | remaining binding | 81%
CC(C)S(=O)(=O)c1ccc2nccc(Nc3ccc4sc(C5CCCC5)nc4c3)c2c1 | enzyme activity | inhibitor |  | 1 µM | activity vs control | 103%
C[C@H]1CC[C@H](n2c3cnccc3c3cnc(Nc4ccc5c(n4)CCN(C(=O)CO)C5)nc32)CC1 | cell-free assay |  |  | 1 µM | remaining signal | 0%
CC(=O)ON=C1C=CC(=C(C#N)c2ccccc2)C=C1 | enzyme activity | inhibitor | ADP detection | 2 µM | activity vs control | 99%
CC#CC(=O)N1CCC[C@H]1c1nc(-c2ccc(C(=O)Nc3ccccn3)cc2)c2c(N)nccn12 | enzyme activity | inhibitor |  | 1 µM | inhibition | 3%
O=[N+]1C=CC(=C2C=CN([O-])C=C2)C=C1 | enzyme activity | inhibitor | ADP detection | 10 µM | inhibition | 52.8%
C=CC(=O)N1CCC([C@@H]2CCNc3c(C(N)=O)c(-c4ccc(Oc5ccccc5)cc4)nn32)CC1 | cell-free assay |  |  | 1 µM | inhibition | 3%
CN1CCN(C(=O)c2ccc(NC(=O)Nc3ccc(N(C)c4ccnc(Nc5ccc(CS(C)(=O)=O)cc5)n4)cc3)cc2)CC1 | binding |  |  | 1 µM | remaining binding | 62%
c1cnc(-c2nnc3sc(C45CC6CC(CC(C6)C4)C5)nn23)cn1 | enzyme activity | inhibitor | ADP detection | 10 µM | inhibition | 8.44%
C1=C/COCc2cc(ccc2OCCN2CCCC2)Nc2nccc(n2)-c2cccc(c2)COC/1 | binding |  |  | 0.1 µM | remaining binding | 52%
CCOC(=O)c1c(NC(=O)CCC(=O)OC)sc2c1CCCC2 | enzyme activity | inhibitor | ADP detection | 10 µM | inhibition | 18.3%
COc1ccc2oc(-c3ccc4nc(N)oc4c3)c/c(=N\c3ccccc3NC(=O)CCN)c2c1 | binding |  | competition with immobilised ligand | 1 µM | remaining binding | 111%
